Reference: ChEMBL document CHEMBL1144782, “Isoindolo[2,1-a]quinoxaline derivatives, novel potent antitumor agents with dual inhibition of tubulin polymerization and topoisomerase I” (2008)
Active and inactive are the calls of the source. The rule behind the calls is not given here.

Legend:
SF-268 = assay: Cell viability against human SF268 cells at 10 uM; assay type: functional
NCI-H460 = assay: Cell viability against human NCI-H460 cells at 10 uM; assay type: functional
MCF7 = assay: Cell viability against human MCF7 cells at 10 uM; assay type: functional
A549 = assay: Disruption of tubulin network in human A549 cells assessed as disaggregation of microtubules at 1 uM […]; assay type: functional, cell-based
Jurkat = assay: Cell cycle arrest in human Jurkat cells at mitosis at 0.5 uM after 24 hrs; assay type: functional
How it was run: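 Exponentially growing Jurkat cells were exposed for 24 h, then pelleted at 400g for 5 min. Hypotonic KCl (75 mM, 4 °C) was applied for 20 min, followed by methanol–acetic acid (3:1) fixation and Giemsa staining. 400 cells per treatment were scored microscopically; mitotic index is the fraction with mitotic figures. Three independent experiments, mean ± SEM.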

Tubulin (Sus scrofa) = Tubulin (Sus scrofa) (UniProt P02554+P02550); assay: Inhibition of pig brain tubulin polymerization at 3 uM
Sequence of Tubulin (Sus scrofa) (P02550 whole entry, looked up): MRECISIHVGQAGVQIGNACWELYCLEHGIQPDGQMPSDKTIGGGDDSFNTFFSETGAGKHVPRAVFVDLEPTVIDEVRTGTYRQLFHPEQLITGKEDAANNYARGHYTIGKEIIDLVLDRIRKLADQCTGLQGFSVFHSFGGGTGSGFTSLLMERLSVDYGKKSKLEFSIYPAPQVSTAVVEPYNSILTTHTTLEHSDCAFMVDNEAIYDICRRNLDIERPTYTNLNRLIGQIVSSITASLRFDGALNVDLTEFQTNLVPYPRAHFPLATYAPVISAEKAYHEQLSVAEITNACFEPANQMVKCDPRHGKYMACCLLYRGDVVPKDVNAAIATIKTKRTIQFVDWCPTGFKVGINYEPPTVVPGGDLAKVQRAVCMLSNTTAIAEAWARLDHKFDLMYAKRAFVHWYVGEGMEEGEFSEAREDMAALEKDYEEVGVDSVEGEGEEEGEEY
Sequence of Tubulin (Sus scrofa) (P02554 whole entry, looked up): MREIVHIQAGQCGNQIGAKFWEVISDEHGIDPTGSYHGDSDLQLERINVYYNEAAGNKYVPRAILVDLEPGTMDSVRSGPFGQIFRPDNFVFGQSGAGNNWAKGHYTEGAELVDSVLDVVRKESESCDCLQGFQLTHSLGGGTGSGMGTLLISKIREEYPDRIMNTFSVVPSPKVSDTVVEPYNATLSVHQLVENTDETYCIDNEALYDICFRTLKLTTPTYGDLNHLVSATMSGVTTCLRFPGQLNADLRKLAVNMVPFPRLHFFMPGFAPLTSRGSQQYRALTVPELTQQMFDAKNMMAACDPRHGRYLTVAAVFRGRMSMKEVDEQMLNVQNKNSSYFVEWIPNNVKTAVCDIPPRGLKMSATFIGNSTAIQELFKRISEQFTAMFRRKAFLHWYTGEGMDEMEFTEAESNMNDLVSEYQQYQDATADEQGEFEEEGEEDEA

SMILES | Activity (SF-268) [%] | Activity (NCI-H460) [%] | Activity (MCF7) [%] | further results
Cc1cc2ncc3c4ccccc4c(C#N)n3c2cc1C | 83 | 78 | 97 | 
N#Cc1c2ccccc2c2cnc3ccccc3n12 | 94 | 91 | 107 | 
N#Cc1c2ccccc2c2cnc3cc(Cl)c(Cl)cc3n12 | 104 | 104 | 108 | 
CC[C@]1(O)C[C@@H]2CN(CCc3c([nH]c4ccccc34)[C@@](C(=O)OC)(c3cc4c(cc3OC)N(C)[C@H]3[C@@](O)(C(=O)OC)[C@H](OC(C)=O)[C@]5(CC)C=CCN6CC[C@]43[C@@H]65)C2)C1 |  |  |  | Activity (A549): Active
COc1cc2c(c(OC)c1OC)-c1ccc(OC)c(=O)cc1[C@@H](NC(C)=O)CC2 [COLCHICINE] |  |  |  | Activity (Jurkat): 50%
CC(=O)O[C@H]1C(=O)[C@@]2(C)[C@H]([C@H](OC(=O)c3ccccc3)[C@]3(O)C[C@H](OC(=O)[C@H](O)[C@@H](NC(=O)c4ccccc4)c4ccccc4)C(C)=C1C3(C)C)[C@]1(OC(C)=O)CO[C@@H]1C[C@@H]2O |  |  |  | Activity (Tubulin (Sus scrofa)): Active
